# Assay outcomes as filed in PubChem BioAssay.
# Compounds with a hit are over-represented: about 2.4% of the library has one in this group of screens.
# Neddylation inh: inhibitors of cullin neddylation, primary screen, biochemical, TR-FRET, uHTS, NAE and Ubc12. NEDD8-conjugating enzyme Ubc12 (Homo sapiens) + NEDD8-activating enzyme E1 regulatory …. inhibition, % at 25 µM. 360,000 tested, 0.58% active; in the data active = inhibition above about 36%
# Rpn11 block: Rpn11 (PSMD14) deubiquitinase inhibitors, primary screen, biochemical, fluorescence polarization, uHTS | 26S proteasome non-ATPase regulatory subunit 14 (Homo sapiens), O00487 | inhibition, % at 20 µM | 360,000 tested, 0.59% active | human 26S proteasome, Ub4-pepOG fluorescence polarization; 20S core pre-blocked with epoxomicin | AID 588493, 2011;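 active = inhibition at 20 µM, scaled to each plate's controls, above about 33%, limit read from the data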
# CSN deneddyl inh: inhibitors of CSN-mediated cullin deneddylation, primary screen, biochemical, fluorescence polarization, uHTS. COP9 signalosome complex subunit 5 (Homo sapiens), Q92905. Purified CSN, SCF-Nedd8-OG deneddylation. inhibition, % at 12.5 µM. 360,000 tested, 0.38% active. AID 651999, 2013;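 active = pattern-corrected inhibition above about 35%, with an unprinted fluorescence ratio check between 0.5 and 1.5, limit read from the data, passing the limit was not always enough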;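 note: 0% = enzyme with substrate and 100% = substrate without enzyme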
#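 Material: human Csn5 produced in HEK293T cells; Input: enzyme 0.24 nM; Reagent: SCFSkp2-Nedd8OG substrate at 10 nM final; Dosing: 12.5 µM compound; Incubation: 90 min reaction at room temperature; Detection: fluorescence polarization of the substrate; Evaluation: % inhibition of substrate cleavage by Csn5; Control set: substrate-only high control, full reaction low control.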
# HNF4A DNA FP: change in binding of human HNF4A to DNA, primary screen, biochemical, fluorescence polarization, FITC-DNA; 1 h; 360,000 tested, 0.3% active; activity change, % at 10 µM; AID 1224865, 2016; in the data active = activity change above about 30%, passing the limit was not always enough
# Target sequence (P41235 whole entry, looked up): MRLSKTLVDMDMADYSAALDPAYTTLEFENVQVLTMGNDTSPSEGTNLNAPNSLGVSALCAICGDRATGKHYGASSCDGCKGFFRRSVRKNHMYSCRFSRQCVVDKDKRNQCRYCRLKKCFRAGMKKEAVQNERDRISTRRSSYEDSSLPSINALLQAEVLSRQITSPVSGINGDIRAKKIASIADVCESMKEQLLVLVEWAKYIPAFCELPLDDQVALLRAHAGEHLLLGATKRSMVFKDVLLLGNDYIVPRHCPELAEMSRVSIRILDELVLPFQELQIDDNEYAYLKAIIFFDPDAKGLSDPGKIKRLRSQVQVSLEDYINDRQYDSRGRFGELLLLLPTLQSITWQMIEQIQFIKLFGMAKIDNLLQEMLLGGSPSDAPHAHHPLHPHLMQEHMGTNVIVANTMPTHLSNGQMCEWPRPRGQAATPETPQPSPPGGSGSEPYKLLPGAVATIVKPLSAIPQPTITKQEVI
# TPT1 inh: Candida albicans TPT1 enzyme inhibitors, primary screen, biochemical, fluorescence polarization; inhibition, % at 5 µM; 300,000 tested, 0.81% active; recombinant caTPT1, FP RNA substrate dephosphorylation; tRNA 2'-phosphotransferase TPT1 (Candida albicans SC5314);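 active = inhibition above the mean of all tested compounds plus 3 SD, set per screening campaign, cut at about 24% in these data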;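 note: plate controls were DMSO alone for no effect and ferristatin control at 100 nM for full effect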
# Rin1 Abl inh: inhibitors of Rin1-Abl protein binding, primary screen, biochemical, TR-FRET; Tyrosine-protein kinase ABL1 (Homo sapiens) + Ras and Rab interactor 1 (Homo sapiens), …; AID 588664, 2011; inhibition, % at 7.35 µM; 360,000 tested, 0.4% active; in the data active = inhibition above about 5%, passing the limit was not always enough
# TPT1 inh confirm: Candida albicans TPT1 inhibitors, confirmation, biochemical, fluorescence polarization, triplicate; shares compounds with TPT1 inh; recombinant caTPT1, RNase T1 coupled; inhibition, % at 5 µM; 2,400 tested, 74% active;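 active = inhibition above the primary screen limit, the mean inhibition of all tested compounds plus 3 SD, cut at about 25% in these data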
# RNase T1 counter: RNase T1 inhibitors, counter-screen for TPT1 inhibitor project, biochemical, fluorescence polarization; RNase T1 cleavage, 1536-well; inhibition, % at 5 µM; 2,400 tested, 83% active; shares compounds with TPT1 inh;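 active = inhibition above the solvent-only control well mean plus 3 SD, limit set per screening run, cut at about 23% in these data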;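 note: plate controls were DMSO wells with enzyme for no effect and wells without RNase T1 for full effect; inhibitors block cleavage so intact labeled substrate keeps polarization high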
# * marks the source's active call; other numbers are inactive results; / = no result given.
SMILES,Neddylation inh,Rpn11 block,CSN deneddyl inh,HNF4A DNA FP,TPT1 inh,Rin1 Abl inh,TPT1 inh confirm,RNase T1 counter
O=C(NCCCc1ccccc1)[C@@H]1Cc2ccccc2CN1,-1.2,-6.8,0.1,5.4,2.1,0.6,/,/
CC1(C(=O)OCC(=O)Nc2cccc(S(=O)(=O)NC3=NCCCCC3)c2)CC1(Cl)Cl (configuration not stated),3.6,-3.9,1.3,-1.3,1.6,-4.6,/,/
O=C(C(=O)N1CCN(c2ccccc2)CC1)c1ccncc1,-12.6,/,1.9,5.6,/,/,/,/
NC(=O)c1cccc(CC(=O)c2ccccc2)c1,5.2,-4.1,-1.5,2.5,74.5*,1.6,8.2,12.9
Cn1cccc1/C=C1\SC(=S)N(Nc2ccccc2)C1=O,-67.0,/,33.8,58.3*,42.0*,-3.8,71.5*,86.9*
CS(=O)(=O)/C(C#N)=C\c1cnc(S(=O)(=O)c2ccccc2)s1,/,/,/,/,35.2*,/,6.1,11.6
O=C1CCC/C(=N/NC(=O)c2sc3ccccc3c2Cl)C1,-18.3,/,-1.9,149.1,97.8*,-5.7,110.0*,107.8*
COc1ccc2nc(C)cc(NCc3ccc(F)cc3)c2c1,/,/,103.6,146.9,68.6*,-0.9,81.5*,84.9*
COC(=O)C1C2CC3c4[nH]c5cc(OC)ccc5c4CCN3CC2CC(OC2CCCCO2)C1OC (configuration not stated),24.0,34.5,1.3,30.6,/,-4.6,/,/
COc1cccc(/C=N/Nc2ccc([N+](=O)[O-])cc2)c1O,-30.0,24.1,2.5,12.2,37.2*,-0.1,56.9*,68.3*
COc1cccc(C2=CC(c3ccc(N(C)C)cc3)n3nnnc3N2)c1 (configuration not stated),13.5,30.3,0.9,5.6,28.5*,-3.1,11.4,16.7
Cc1ccc(OC(C)C(=O)N(Cc2cccs2)C2CCS(=O)(=O)C2)cc1C (configuration not stated),-3.8,-3.2,23.1,2.5,-4.2,-2.5,/,/
CCN(CC)c1ccc(/C=C2\CCC(/C=C(\C#N)C(=O)Nc3ccccc3F)=C2N2CCOCC2)cc1,5.7,29.0,15.6,18.4,/,-0.5,/,/
Cc1cccc(OCc2nnc(SCC(=O)NCc3ccc4c(c3)OCO4)o2)c1,-2.1,-0.1,-8.2,-0.2,/,0.7,/,/
COC(=O)CSc1nnc(CNC(=O)c2ccccc2OC)n1C,-5.2,0.3,-5.6,-0.1,-6.0,2.6,/,/
Nc1c(C(=O)Nc2ccc(F)cc2)sc2nc(-c3ccco3)ccc12,34.9,22.8,19.6,14.4,28.0*,-3.4,24.6*,33.5*
CC1CCc2cccc3c2N1c1cc(C#N)c(C#N)cc1O3 (configuration not stated),23.9,-12.5,7.8,1.7,26.4*,-1.2,21.9,30.5*
CCCCN(C(=O)C1CCN(C(=O)c2ccccc2C)CC1)c1c(N)n(CCCC)c(=O)[nH]c1=O,0.0,2.3,0.8,-2.2,1.6,-0.8,/,/
CCOC(=O)c1cc(NC(=O)c2ccc(C)cc2)c(=O)oc1C(F)(F)F,8.4,-0.4,5.3,-0.1,-3.6,3.7,/,/
CCOC(=O)N1CCN(C(=O)C[C@@H]2C[C@@]3(C(=O)OC)CCCCC=C3N(Cc3ccccc3)C2=O)CC1,1.6,/,-7.8,-0.7,/,/,/,/
